Among the data in ChEMBL document CHEMBL1137074, “Novel N-arylpyrazolo[3,2-c]-based ligands for the glucocorticoid receptor: receptor binding and in vivo activity” (J Med Chem, 2004) are IC50 and EC50 values, retold here.

Test [1] has as its target Mineralocorticoid receptor (Rattus norvegicus) (UniProt P22199). Briefly: Binding affinity for rat mineralocorticoid receptor.
Test [2] has as its target T1, Glucocorticoid receptor (Homo sapiens, UniProt P04150).
T1 sequence (P04150 whole entry): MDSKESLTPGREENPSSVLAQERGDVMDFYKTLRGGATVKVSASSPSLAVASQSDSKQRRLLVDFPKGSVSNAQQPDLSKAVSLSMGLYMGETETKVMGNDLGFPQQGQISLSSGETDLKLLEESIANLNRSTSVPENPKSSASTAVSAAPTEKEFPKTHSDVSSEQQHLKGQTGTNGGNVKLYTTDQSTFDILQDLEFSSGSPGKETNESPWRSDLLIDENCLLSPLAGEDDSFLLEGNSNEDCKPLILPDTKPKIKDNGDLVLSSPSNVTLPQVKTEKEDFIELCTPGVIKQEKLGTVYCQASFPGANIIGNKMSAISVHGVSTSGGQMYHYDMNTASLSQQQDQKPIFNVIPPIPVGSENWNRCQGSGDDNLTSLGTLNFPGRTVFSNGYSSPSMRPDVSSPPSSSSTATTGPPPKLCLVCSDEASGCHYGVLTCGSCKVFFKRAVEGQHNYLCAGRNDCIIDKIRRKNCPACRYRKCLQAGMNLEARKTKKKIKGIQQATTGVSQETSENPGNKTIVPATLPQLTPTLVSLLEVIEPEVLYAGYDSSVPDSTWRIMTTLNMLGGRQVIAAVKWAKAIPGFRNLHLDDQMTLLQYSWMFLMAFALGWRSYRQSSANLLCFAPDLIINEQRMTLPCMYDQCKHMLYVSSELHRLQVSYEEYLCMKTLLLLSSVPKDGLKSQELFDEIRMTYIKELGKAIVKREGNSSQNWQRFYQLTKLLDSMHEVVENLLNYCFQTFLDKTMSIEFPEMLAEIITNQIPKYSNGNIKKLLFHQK
In words: Ability to induce human IL-6 assay in A549 lung carcinoma cell line. The class given is functional, cell-based.

Test [3] has as its target T1, Glucocorticoid receptor. In words: Binding affinity for human glucocorticoid receptor.
The target in test [4] is T2, Androgen receptor (Homo sapiens, UniProt P10275).
T2 sequence (P10275 whole entry): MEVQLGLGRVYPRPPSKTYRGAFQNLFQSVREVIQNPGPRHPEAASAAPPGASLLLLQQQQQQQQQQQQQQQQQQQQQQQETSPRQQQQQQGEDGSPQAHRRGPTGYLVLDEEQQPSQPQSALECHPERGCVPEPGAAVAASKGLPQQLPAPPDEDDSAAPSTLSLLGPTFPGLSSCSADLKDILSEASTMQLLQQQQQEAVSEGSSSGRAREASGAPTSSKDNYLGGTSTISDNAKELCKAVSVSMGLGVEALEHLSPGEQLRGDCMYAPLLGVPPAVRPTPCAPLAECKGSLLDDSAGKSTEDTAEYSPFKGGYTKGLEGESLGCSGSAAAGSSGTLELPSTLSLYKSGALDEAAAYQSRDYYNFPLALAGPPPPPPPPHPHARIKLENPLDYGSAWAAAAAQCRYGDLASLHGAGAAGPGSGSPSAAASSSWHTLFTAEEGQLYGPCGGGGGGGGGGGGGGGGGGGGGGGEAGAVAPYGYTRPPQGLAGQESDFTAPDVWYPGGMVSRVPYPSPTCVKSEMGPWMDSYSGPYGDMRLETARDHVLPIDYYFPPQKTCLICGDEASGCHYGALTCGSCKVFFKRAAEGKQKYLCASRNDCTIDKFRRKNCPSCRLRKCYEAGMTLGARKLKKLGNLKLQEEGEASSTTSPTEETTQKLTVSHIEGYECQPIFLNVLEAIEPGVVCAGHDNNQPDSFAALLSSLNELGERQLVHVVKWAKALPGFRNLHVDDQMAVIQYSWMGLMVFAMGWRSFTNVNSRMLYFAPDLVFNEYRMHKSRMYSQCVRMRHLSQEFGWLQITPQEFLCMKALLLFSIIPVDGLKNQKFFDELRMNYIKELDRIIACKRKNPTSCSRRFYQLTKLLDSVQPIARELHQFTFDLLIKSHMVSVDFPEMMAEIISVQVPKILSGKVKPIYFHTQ
Briefly: Binding affinity for human androgen receptor.

For test [5], the target named is T1, Glucocorticoid receptor. Briefly: Glucocorticoid induced transactivation of human tyrosine amino transferase in HepG2 cells. The format is functional, cell-based.
Test [6] deals with Mus musculus. In words: Ability to induce mouse macrophage IL-6 assay in peritoneal exudate cells harvested by […] from C57BI/6 mice. The class given is functional, cell-based. In outline: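 Thioglycolate-elicited peritoneal exudate cells from C57Bl/6 mice, harvested day 3 in PBS/heparin, washed and resuspended at 5.6×10^5 cells/mL in RPMI 1640 with 10% heat-inactivated FCS. Compound (typically 3 μM final) preincubated 1 h at 37 °C, 5% CO2, then LPS or TNF added, 24 h. Supernatant IL-6 read; duplicate wells, three experiments.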

The target of test [7] is T3, Progesterone receptor (Homo sapiens, UniProt P06401).
T3 sequence (P06401 whole entry): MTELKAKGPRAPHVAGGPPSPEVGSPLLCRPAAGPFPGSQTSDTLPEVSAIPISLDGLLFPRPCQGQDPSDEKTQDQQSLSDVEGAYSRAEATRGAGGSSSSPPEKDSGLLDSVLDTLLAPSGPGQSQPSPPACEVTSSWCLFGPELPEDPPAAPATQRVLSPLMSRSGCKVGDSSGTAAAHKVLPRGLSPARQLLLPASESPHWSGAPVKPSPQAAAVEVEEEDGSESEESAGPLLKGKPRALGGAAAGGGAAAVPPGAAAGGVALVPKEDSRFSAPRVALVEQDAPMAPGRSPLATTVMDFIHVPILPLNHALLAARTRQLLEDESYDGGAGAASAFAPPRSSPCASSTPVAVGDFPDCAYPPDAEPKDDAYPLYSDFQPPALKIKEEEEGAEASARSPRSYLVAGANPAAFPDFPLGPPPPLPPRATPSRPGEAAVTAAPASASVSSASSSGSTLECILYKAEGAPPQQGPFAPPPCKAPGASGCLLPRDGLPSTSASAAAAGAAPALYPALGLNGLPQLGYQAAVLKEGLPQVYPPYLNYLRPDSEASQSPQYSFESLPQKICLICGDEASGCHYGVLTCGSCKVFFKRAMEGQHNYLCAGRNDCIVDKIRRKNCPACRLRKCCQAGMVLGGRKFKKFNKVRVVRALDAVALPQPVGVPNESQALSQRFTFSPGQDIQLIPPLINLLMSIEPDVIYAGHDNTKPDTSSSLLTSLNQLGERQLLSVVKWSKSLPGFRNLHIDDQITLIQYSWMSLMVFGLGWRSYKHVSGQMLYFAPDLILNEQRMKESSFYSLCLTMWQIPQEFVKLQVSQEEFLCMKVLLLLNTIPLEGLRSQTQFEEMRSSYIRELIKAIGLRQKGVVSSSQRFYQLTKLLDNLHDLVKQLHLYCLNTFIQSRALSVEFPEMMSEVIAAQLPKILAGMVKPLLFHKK
In words: Binding affinity towards human progesterone receptor. Put shortly:
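Receptor homogenates from frozen cell pellets in ice-cold KPO4 buffer (10 mM KPO4, 20 mM molybdate, 1 mM EDTA, 5 mM DTT, protease inhibitors), spun 35 000g 1 h at 4 °C. MR: recombinant baculovirus-expressed rat receptor, 2 nM [3H]aldosterone; PR: T-47D cell protein, 5 nM [3H]progesterone.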

The target in test [8] is T4, Estrogen receptor (Homo sapiens, UniProt P03372).
T4 sequence (P03372 whole entry): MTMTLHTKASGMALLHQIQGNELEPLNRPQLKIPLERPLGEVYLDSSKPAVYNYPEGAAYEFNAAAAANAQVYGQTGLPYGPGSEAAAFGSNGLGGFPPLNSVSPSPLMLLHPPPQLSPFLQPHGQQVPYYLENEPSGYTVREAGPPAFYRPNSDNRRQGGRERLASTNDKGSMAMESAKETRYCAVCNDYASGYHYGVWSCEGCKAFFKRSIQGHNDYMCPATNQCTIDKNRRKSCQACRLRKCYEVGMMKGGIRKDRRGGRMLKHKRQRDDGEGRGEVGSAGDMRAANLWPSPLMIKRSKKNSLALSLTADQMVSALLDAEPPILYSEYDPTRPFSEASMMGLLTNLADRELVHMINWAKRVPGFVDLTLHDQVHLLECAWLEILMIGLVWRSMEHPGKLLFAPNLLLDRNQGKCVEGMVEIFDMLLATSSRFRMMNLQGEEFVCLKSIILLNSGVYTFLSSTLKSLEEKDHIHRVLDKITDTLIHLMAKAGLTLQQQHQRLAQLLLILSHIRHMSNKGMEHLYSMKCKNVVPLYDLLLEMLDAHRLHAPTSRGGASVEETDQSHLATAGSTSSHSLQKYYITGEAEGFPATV
Briefly: Binding affinity for human Estrogen receptor alpha.

Test [9] addresses T1, Glucocorticoid receptor. In words: Compound was tested for inhibitory activity towards human glucocorticoid receptor.
Test [10] concerns the target T1, Glucocorticoid receptor. Briefly: Ability to induce human glutamine synthetase in skeletal muscle cells. The format is cell-based.

Sequence of Mineralocorticoid receptor (Rattus norvegicus) (P22199 whole entry, looked up): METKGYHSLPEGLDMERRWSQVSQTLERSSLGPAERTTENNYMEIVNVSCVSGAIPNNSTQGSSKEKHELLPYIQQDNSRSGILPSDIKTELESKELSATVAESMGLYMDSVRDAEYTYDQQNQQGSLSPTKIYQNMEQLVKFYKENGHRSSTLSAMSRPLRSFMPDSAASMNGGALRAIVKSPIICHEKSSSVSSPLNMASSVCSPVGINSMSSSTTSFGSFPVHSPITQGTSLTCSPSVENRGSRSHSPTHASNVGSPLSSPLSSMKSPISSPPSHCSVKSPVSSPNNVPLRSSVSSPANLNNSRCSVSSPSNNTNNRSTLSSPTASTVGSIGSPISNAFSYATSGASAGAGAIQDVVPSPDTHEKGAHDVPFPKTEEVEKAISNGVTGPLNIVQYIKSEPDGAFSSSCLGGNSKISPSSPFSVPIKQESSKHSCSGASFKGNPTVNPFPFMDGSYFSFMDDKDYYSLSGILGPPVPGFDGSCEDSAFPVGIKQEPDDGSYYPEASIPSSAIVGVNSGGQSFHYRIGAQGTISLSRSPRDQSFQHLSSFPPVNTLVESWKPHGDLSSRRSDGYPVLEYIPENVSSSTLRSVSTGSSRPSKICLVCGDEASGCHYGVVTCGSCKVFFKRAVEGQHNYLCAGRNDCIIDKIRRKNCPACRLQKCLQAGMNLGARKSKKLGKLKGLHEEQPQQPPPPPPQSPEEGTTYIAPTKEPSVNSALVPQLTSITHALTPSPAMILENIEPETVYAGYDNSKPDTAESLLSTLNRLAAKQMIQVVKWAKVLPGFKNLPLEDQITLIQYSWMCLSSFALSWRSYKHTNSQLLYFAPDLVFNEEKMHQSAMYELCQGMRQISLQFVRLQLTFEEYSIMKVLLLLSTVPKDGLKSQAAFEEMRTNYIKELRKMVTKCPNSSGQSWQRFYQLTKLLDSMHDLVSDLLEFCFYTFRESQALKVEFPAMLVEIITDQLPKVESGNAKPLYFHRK

Usually IC50 stands for the concentration that inhibits the measured activity by half. As a reminder, the EC50 is the concentration that produces a half-maximal response. As for `COc1cc([C@H](O)[C@H]2CCCC3=Cc4c(cnn4-c4ccc(F)cc4)C[C@@]32C)cc(F)c1F`, the IC50 in [1] is greater than 5000 nM; in test [3], 1.9 nM; in test [4], greater than 5000 nM; in test [7], greater than 1000 nM; in [8] it was greater than 1000 nM; in [9] it was 1.9 nM. For the same compound, the half-maximal effective concentration (EC50) in [2] is 14.4 nM; in test [5], 521 nM; in [6], 15.2 nM.
For `C=CCC[C@H](O)[C@H]1CCCC2=Cc3c(cnn3-c3ccc(F)cc3)C[C@@]21C`, the IC50 in [1] is greater than 5000 nM; in [3] it was 4.2 nM; in test [4], greater than 5000 nM; in test [7] it was greater than 1000 nM; in [8], greater than 1000 nM; in test [9], 1.1 nM. Further, the 50% effective concentration (EC50) in [2] amounted to 4.4 nM; in [5], 256 nM; in [6], 5.7 nM.
`C[C@]12Cc3cnn(-c4ccc(F)cc4)c3C=C1CCC[C@@H]2[C@H](O)c1ccc(F)cc1`: the IC50 in test [1] is greater than 5000 nM; in test [4] it was greater than 5000 nM; in test [7], greater than 1000 nM; in test [8], greater than 1000 nM.
In the case of `C[C@]12Cc3cnn(-c4ccc(F)cc4)c3C=C1CCC[C@@H]2[C@@H](O)c1ccccc1`, the IC50 in [1] is greater than 5000 nM; in test [3], 8.4 nM; in test [4], greater than 5000 nM; in test [7], 660 nM; in [8] it was greater than 1000 nM; in test [9], 8.4 nM. Besides, the EC50 was found to be 2.9 nM in test [2] and 111 nM in test [6].
For `C[C@]12Cc3cnn(-c4ccc(F)cc4)c3C=C1CCC[C@@H]2[C@](C)(O)c1ccc(F)cc1`, the half-inhibitory concentration (IC50) in test [1] was greater than 5000 nM; in test [3], 2.5 nM; in test [4], greater than 5000 nM; in [7] it was greater than 1000 nM; in [8], greater than 1000 nM; in test [9], 2.5 nM. Also, the EC50 amounted to 2.2 nM in test [2], 57.2 nM in test [5], 1.4 nM in [6] and 130 nM in test [10].
